The target in the experiment is Oxysterols receptor LXR-beta (Homo sapiens) (UniProt P55055). The experiment can be described thus: LXR activator potency, GAL4 reporter, dose response, selectivity assay for RORA inverse agonist project, cell-based, luminescence, powder sample (AID 463150). To be noted: HEK293T GAL4-LXR LBD luciferase reporter, 18-24 h. In outline: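 test system = HEK293T with GAL4-LXR LBD fusion and UAS luciferase reporter | schedule = 24 h bulk reverse transfection before replating, then 20 h compound exposure | technique = luminescence | control set = DMSO-treated cells as normalization reference for luminescence | compound dosing = 10-point series from nominal 10 µM | read-out basis = EC50 from four-parameter sigmoidal fit with adjustable baseline of percent activation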
Oxysterols receptor LXR-beta (Homo sapiens), sequence (P55055 whole entry, looked up, the tested form may be a part): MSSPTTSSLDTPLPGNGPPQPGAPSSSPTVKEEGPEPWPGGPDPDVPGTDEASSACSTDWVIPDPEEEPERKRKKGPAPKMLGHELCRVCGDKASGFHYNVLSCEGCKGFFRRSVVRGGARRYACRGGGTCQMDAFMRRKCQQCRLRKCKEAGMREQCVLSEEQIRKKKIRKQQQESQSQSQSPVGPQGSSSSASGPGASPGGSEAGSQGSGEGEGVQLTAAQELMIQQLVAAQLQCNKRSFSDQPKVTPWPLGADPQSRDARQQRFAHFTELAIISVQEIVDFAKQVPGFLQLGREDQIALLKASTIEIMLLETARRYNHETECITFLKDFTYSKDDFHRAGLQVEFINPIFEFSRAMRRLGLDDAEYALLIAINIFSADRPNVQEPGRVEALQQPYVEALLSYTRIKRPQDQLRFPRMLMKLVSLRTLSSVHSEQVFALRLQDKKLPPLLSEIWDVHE
(Reporter assays use an easily measured gene product as a stand-in for the process of interest.)

Activity calls are given as the source filed them.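 Rule for the calls: active = LXR activation with EC50, the half-maximal effective concentration, of 10 µM or lower; inactive = the rest.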

As usually defined, the EC50 is the concentration that produces a half-maximal response.

As to `O=S(=O)(Nc1ccc(C(O)(C(F)(F)F)C(F)(F)F)cc1)c1cccs1`, the EC50 was > 10 µM (inactive).

(Values after PubChem BioAssay AID463150 (The Scripps Research Institute Molecular Screening Center, 2010).)
